ChEMBL document CHEMBL1287651, “Synthesis and in vitro antibacterial activity of fluoroquinolone derivatives containing 3-(N'-alkoxycarbamimidoyl)-4-(alkoxyimino) pyrrolidines” (2010)
In brackets after ≈: the same amount, converted by molar mass.

Columns and labels:
Assay type in all cases: functional
[1] = system: Staphylococcus epidermidis; assay: Antibacterial activity against methicillin-sensitive Staphylococcus epidermidis 09-3 after 18 to 24 hrs by twofold serial dilution method
Procedure, shortened: (§1)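 Standard twofold serial agar dilution method on agar media for MIC determination. Screened against representative Gram-positive and Gram-negative strains. Levofloxacin and GMFX served as control drugs.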

[2] = system: Pseudomonas aeruginosa; assay: Antibacterial activity against Pseudomonas aeruginosa ATCC 27853 after 18 to 24 hrs by twofold serial dilution method
Procedure, shortened: (§2)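 MIC determined by the standard twofold serial dilution method on agar media, screening against Gram-positive and Gram-negative strains. Levofloxacin and gemifloxacin were run alongside as reference drugs.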

[3] = system: Klebsiella pneumoniae; assay: Antibacterial activity against Klebsiella pneumoniae 09-21 after 18 to 24 hrs by twofold serial dilution method; procedure, shortened: as §2
[4] = system: Enterococcus faecium; assay: Antibacterial activity against Enterococcus faecium 08-2 after 18 to 24 hrs by twofold serial dilution method; procedure, shortened: as §2
[5] = system: Escherichia coli; assay: Antibacterial activity against Escherichia coli ATCC 25922 after 18 to 24 hrs by twofold serial dilution method; procedure, shortened: as §2
[6] = system: Staphylococcus epidermidis; assay: Antibacterial activity against methicillin-sensitive Staphylococcus epidermidis 09-6 after 18 to 24 hrs by twofold serial dilution method; procedure, shortened: as §1
[7] = system: Staphylococcus epidermidis; assay: Antibacterial activity against methicillin-resistant Staphylococcus epidermidis 09-2 after 18 to 24 hrs by twofold serial dilution method; procedure, shortened: as §1
[8] = system: Pseudomonas aeruginosa; assay: Antibacterial activity against Pseudomonas aeruginosa 09-35 after 18 to 24 hrs by twofold serial dilution method; procedure, shortened: as §2
[9] = system: Streptococcus pneumoniae; assay: Antibacterial activity against Streptococcus pneumoniae 08-2 after 18 to 24 hrs by twofold serial dilution method; procedure, shortened: as §2
[10] = system: Staphylococcus aureus; assay: Antibacterial activity against methicillin-sensitive Staphylococcus aureus 08-2 after 18 to 24 hrs by twofold serial dilution method; procedure, shortened: as §1
[11] = system: Klebsiella pneumoniae; assay: Antibacterial activity against Klebsiella pneumoniae 09-22 after 18 to 24 hrs by twofold serial dilution method; procedure, shortened: as §2
[12] = system: Escherichia coli; assay: Antibacterial activity against Escherichia coli 08-21 after 18 to 24 hrs by twofold serial dilution method; procedure, shortened: as §2
[13] = system: Staphylococcus aureus; assay: Antibacterial activity against methicillin-resistant Staphylococcus aureus 08-1 after 18 to 24 hrs by twofold serial dilution method; procedure, shortened: as §1
[14] = system: Escherichia coli; assay: Antibacterial activity against Escherichia coli 08-22 after 18 to 24 hrs by twofold serial dilution method; procedure, shortened: as §2
[15] = system: Pseudomonas aeruginosa; assay: Antibacterial activity against Pseudomonas aeruginosa 09-32 after 18 to 24 hrs by twofold serial dilution method; procedure, shortened: as §2
[16] = system: Staphylococcus epidermidis; assay: Antibacterial activity against methicillin-resistant Staphylococcus epidermidis 09-4 after 18 to 24 hrs by twofold serial dilution method; procedure, shortened: as §1
[17] = system: Pseudomonas aeruginosa; assay: Antibacterial activity against Pseudomonas aeruginosa 09-34 after 18 to 24 hrs by twofold serial dilution method; procedure, shortened: as §2
[18] = system: Enterococcus faecium; assay: Antibacterial activity against Enterococcus faecium 08-7 after 18 to 24 hrs by twofold serial dilution method; procedure, shortened: as §2
[19] = system: Enterococcus faecalis; assay: Antibacterial activity against Enterococcus faecalis 08-10 after 18 to 24 hrs by twofold serial dilution method; procedure, shortened: as §2
[20] = system: Klebsiella pneumoniae; assay: Antibacterial activity against Klebsiella pneumoniae 09-23 after 18 to 24 hrs by twofold serial dilution method; procedure, shortened: as §2
[21] = system: Staphylococcus epidermidis; assay: Antibacterial activity against methicillin-resistant Staphylococcus epidermidis 09-3 after 18 to 24 hrs by twofold serial dilution method; procedure, shortened: as §1
[22] = system: Pseudomonas aeruginosa; assay: Antibacterial activity against Pseudomonas aeruginosa 09-33 after 18 to 24 hrs by twofold serial dilution method; procedure, shortened: as §2
[23] = system: Streptococcus pneumoniae; assay: Antibacterial activity against Streptococcus pneumoniae 08-4 after 18 to 24 hrs by twofold serial dilution method; procedure, shortened: as §2
[24] = system: Enterococcus faecalis; assay: Antibacterial activity against Enterococcus faecalis 08-12 after 18 to 24 hrs by twofold serial dilution method; procedure, shortened: as §2
[25] = system: Staphylococcus aureus; assay: Antibacterial activity against Staphylococcus aureus ATCC […] after 18 to 24 hrs by twofold serial dilution method; procedure, shortened: as §2

CCO/N=C1\CN(c2c(F)cc3c(=O)c(C(=O)O)cn(C4CC4)c3c2OC(F)F)CC1/C(N)=N\OCC (stereo not given)
MIC [1]: > 128 µg/mL
MIC [2]: 128 µg/mL (≈ 244 µM)
MIC [3]: > 128 µg/mL
MIC [4]: > 128 µg/mL
MIC [5]: 128 µg/mL (≈ 244 µM)
MIC [6]: > 128 µg/mL
MIC [7]: 64 µg/mL (≈ 122 µM)
MIC [8]: > 128 µg/mL
MIC [9]: > 128 µg/mL
MIC [10]: 64 µg/mL (≈ 122 µM)
MIC [11]: 64 µg/mL (≈ 122 µM)
MIC [12]: > 128 µg/mL
MIC [13]: 2 µg/mL (≈ 3.81 µM)
MIC [14]: > 128 µg/mL
MIC [15]: > 128 µg/mL
MIC [16]: > 128 µg/mL
MIC [17]: > 128 µg/mL
MIC [18]: > 128 µg/mL
MIC [19]: > 128 µg/mL
MIC [20]: > 128 µg/mL
MIC [21]: 64 µg/mL (≈ 122 µM)
MIC [22]: > 128 µg/mL
MIC [23]: > 128 µg/mL
MIC [24]: 64 µg/mL (≈ 122 µM)
MIC [25]: 1 µg/mL (≈ 1.9 µM)

CO/N=C1\CN(c2c(F)cc3c(=O)c(C(=O)O)cn4c3c2OC[C@@H]4C)CC1/C(N)=N\O (stereo not given in full)
MIC [1]: 0.25 µg/mL (≈ 0.577 µM)
MIC [2]: 32 µg/mL (≈ 73.8 µM)
MIC [3]: > 128 µg/mL
MIC [4]: > 128 µg/mL
MIC [5]: 128 µg/mL (≈ 295 µM)
MIC [6]: 0.25 µg/mL (≈ 0.577 µM)
MIC [7]: 0.25 µg/mL (≈ 0.577 µM)
MIC [8]: 128 µg/mL (≈ 295 µM)
MIC [9]: 0.25 µg/mL (≈ 0.577 µM)
MIC [10]: 4 µg/mL (≈ 9.23 µM)
MIC [11]: 16 µg/mL (≈ 36.9 µM)
MIC [12]: > 128 µg/mL
MIC [13]: 0.25 µg/mL (≈ 0.577 µM)
MIC [14]: > 128 µg/mL
MIC [15]: 64 µg/mL (≈ 148 µM)
MIC [16]: 0.25 µg/mL (≈ 0.577 µM)
MIC [17]: > 128 µg/mL
MIC [18]: > 128 µg/mL
MIC [19]: > 128 µg/mL
MIC [20]: > 128 µg/mL
MIC [21]: 0.25 µg/mL (≈ 0.577 µM)
MIC [22]: > 128 µg/mL
MIC [23]: 16 µg/mL (≈ 36.9 µM)
MIC [24]: > 128 µg/mL
MIC [25]: 0.125 µg/mL (≈ 0.288 µM)

CCO/N=C1\CN(c2c(F)cc3c(=O)c(C(=O)O)cn4c3c2OC[C@@H]4C)CC1/C(N)=N\O (stereo not given in full)
MIC [1]: 0.25 µg/mL (≈ 0.559 µM)
MIC [2]: 32 µg/mL (≈ 71.5 µM)
MIC [3]: > 128 µg/mL
MIC [4]: > 128 µg/mL
MIC [5]: > 128 µg/mL
MIC [6]: 0.25 µg/mL (≈ 0.559 µM)
MIC [7]: 0.5 µg/mL (≈ 1.12 µM)
MIC [8]: 64 µg/mL (≈ 143 µM)
MIC [9]: > 128 µg/mL
MIC [10]: 0.25 µg/mL (≈ 0.559 µM)
MIC [11]: 16 µg/mL (≈ 35.8 µM)
MIC [12]: > 128 µg/mL
MIC [13]: 0.25 µg/mL (≈ 0.559 µM)
MIC [14]: > 128 µg/mL
MIC [15]: 64 µg/mL (≈ 143 µM)
MIC [16]: 0.5 µg/mL (≈ 1.12 µM)
MIC [17]: > 128 µg/mL
MIC [18]: > 128 µg/mL
MIC [19]: > 128 µg/mL
MIC [20]: > 128 µg/mL
MIC [21]: 0.25 µg/mL (≈ 0.559 µM)
MIC [22]: > 128 µg/mL
MIC [23]: 16 µg/mL (≈ 35.8 µM)
MIC [24]: > 128 µg/mL
MIC [25]: 0.25 µg/mL (≈ 0.559 µM)
